Assay results from ChEMBL document CHEMBL2375266, “Design and synthesis of 2-substituted benzoxazoles as novel PTP1B inhibitors” (Bioorg Med Chem Lett, 2013).

Legend:
[1] = target: T1, Tyrosine-protein phosphatase non-receptor type 1 (Homo sapiens, UniProt P18031); assay: Inhibition of PTP1B (unknown origin)-mediated pNPP hydrolysis to 4-nitrophenol after 60 mins by spectrophotometric analysis
T1 sequence (P18031 whole entry): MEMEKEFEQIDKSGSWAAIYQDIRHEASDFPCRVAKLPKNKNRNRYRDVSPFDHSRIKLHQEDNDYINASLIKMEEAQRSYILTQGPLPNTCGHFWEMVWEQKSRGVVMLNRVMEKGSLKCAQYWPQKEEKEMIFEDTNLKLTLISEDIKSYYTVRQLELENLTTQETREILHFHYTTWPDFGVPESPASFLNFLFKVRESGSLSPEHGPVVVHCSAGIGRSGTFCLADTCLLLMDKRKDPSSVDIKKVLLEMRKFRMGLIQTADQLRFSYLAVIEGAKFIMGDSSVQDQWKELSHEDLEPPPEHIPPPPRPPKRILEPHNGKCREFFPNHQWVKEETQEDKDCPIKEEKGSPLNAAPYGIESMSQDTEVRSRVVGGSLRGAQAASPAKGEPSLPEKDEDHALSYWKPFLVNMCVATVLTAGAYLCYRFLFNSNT
Summary of the method: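 Colorimetric pNPP assay at room temperature in 25 mM Tris pH 7.5, 75 mM NaCl, 1 mM DTT, 0.1% BSA. Compound dilution series was added, and the reaction was started with 5 nM PTP1B. After 60 min it was stopped with NaOH. 4-Nitrophenol was read at 405 nm, with corrections for substrate and compound absorbance.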

[2] = target: T2, Tyrosine-protein phosphatase non-receptor type 2 (Homo sapiens, UniProt P17706); assay: Inhibition of TCPTP (unknown origin)
T2 sequence (P17706 whole entry): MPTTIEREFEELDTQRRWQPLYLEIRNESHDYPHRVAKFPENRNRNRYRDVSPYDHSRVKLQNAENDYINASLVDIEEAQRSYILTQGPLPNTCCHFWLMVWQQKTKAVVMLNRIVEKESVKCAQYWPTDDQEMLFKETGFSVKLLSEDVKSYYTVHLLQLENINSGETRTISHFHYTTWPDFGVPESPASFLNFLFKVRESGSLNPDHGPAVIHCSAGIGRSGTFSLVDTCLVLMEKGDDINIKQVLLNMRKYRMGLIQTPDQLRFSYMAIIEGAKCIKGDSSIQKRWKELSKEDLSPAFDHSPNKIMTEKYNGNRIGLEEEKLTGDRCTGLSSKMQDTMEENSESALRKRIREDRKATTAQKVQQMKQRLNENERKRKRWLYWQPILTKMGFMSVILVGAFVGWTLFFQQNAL

[3] = target: T1, Tyrosine-protein phosphatase non-receptor type 1; assay: Inhibition of PTP1B (unknown origin)

| SMILES | Ki [1] [µM] | Ki [2] [µM] | Ki [3] [µM] |
| --- | --- | --- | --- |
| CCCCNS(=O)(=O)C(Cc1ccc(NC(=O)C(=O)O)cc1)c1nc2ccccc2o1 (stereo not given) | 82.4 | 33.4 | – |
| O=C(O)C(=O)Nc1ccc(CC(c2nc3ccccc3o2)S(=O)(=O)NCCc2ccc(Cl)cc2)cc1 (stereo not given) | 41 | – | – |
| O=C(O)C(=O)Nc1ccc(CC(c2nc3ccccc3o2)S(=O)(=O)NC(=O)c2ccccc2)cc1 (stereo not given) | 125 | 256 | – |
| NS(=O)(=O)C(Cc1ccc(NC(=O)C(=O)O)cc1)c1nc2ccccc2o1 (stereo not given) | 331 | 137 | – |
| O=C(O)C(=O)Nc1ccc(CC(c2nc3ccccc3o2)S(=O)(=O)Nc2ccc(C(F)(F)F)cc2)cc1 (stereo not given) | 23.6 | 8 | – |
| O=C(O)c1ccc(CC(c2nc3ccccc3[nH]2)S(=O)(=O)Nc2ccc(F)cc2)cc1 (stereo not given) | > 500 | – | – |
| O=C(O)CN(CC(=O)O)S(=O)(=O)C(Cc1ccc(NC(=O)C(=O)O)cc1)c1nc2ccccc2o1 (stereo not given) | 235 | 22 | – |
| CC(C)Oc1ccc(NS(=O)(=O)C(Cc2ccc(NC(=O)C(=O)O)cc2)c2nc3ccccc3o2)cc1 (stereo not given) | 92 | 101 | – |
| O=C(O)COc1ccc(CC(c2nc3ccccc3o2)S(=O)(=O)Nc2ccc(F)cc2)cc1O (stereo not given) | 66.5 | – | – |
| CCc1cc(CN(C(C)=O)C(=O)NCCCCOc2cccc(O)c2C(=O)OC)ccc1N(C(=O)C(=O)O)c1ccccc1C(=O)O | – | – | 0.018 |
| O=C(O)COc1ccc(CC(c2nc3ccccc3[nH]2)S(=O)(=O)Nc2ccc(F)cc2)cc1O (stereo not given) | 162 | – | – |
| Cc1ccc(NS(=O)(=O)C(Cc2ccc(NC(=O)C(=O)O)cc2)c2nc3ccccc3o2)cc1 (stereo not given) | 62 | 9.2 | – |
| O=C(O)C(=O)Nc1ccc(CC(c2nc3ccccc3o2)S(=O)(=O)NC(=O)c2ccc(Cl)cc2)cc1 (stereo not given) | 82.4 | 13.1 | – |
| COc1ccc(NS(=O)(=O)C(Cc2ccc(NC(=O)C(=O)O)cc2)c2nc3ccccc3o2)cc1 (stereo not given) | 68.8 | 134 | – |
| CC(=O)NS(=O)(=O)C(Cc1ccc(NC(=O)C(=O)O)cc1)c1nc2ccccc2o1 (stereo not given) | 63 | 86.5 | – |
| O=C(O)C(=O)Nc1ccc(C[C@H](c2nc3ccccc3o2)S(=O)(=O)Nc2ccc(F)cc2)cc1 | 35 | – | – |
| CC(C)(C)NS(=O)(=O)C(Cc1ccc(NC(=O)C(=O)O)cc1)c1nc2ccccc2o1 (stereo not given) | 228 | 135 | – |
| CN(c1ccc(F)cc1)S(=O)(=O)C(Cc1ccc(NC(=O)C(=O)O)cc1)c1nc2ccccc2[nH]1 (stereo not given) | 125 | – | – |
| O=S(=O)(Nc1ccc(F)cc1)C(Cc1ccc(O)c(O)c1)c1nc2ccccc2[nH]1 (stereo not given) | 211 | – | – |
| O=C(O)C(=O)Nc1ccc(CC(c2nc3ccccc3[nH]2)S(=O)(=O)Nc2ccc(F)cc2)cc1 (stereo not given) | 67.5 | – | – |

Further lines, results first:

| Ki [1] [µM] | Ki [2] [µM] | Ki [3] [µM] | SMILES |
| --- | --- | --- | --- |
| 7.7 | 12.5 | – | O=C(O)C(=O)Nc1ccc(CC(c2nc3ccccc3o2)S(=O)(=O)N(Cc2ccc(C(F)(F)F)cc2)Cc2ccc(C(F)(F)F)cc2)cc1 (stereo not given) |
| 6.8 | – | – | O=C(O)C(=O)Nc1ccc(CC(c2nc3ccccc3o2)S(=O)(=O)N(Cc2ccccc2C(F)(F)F)Cc2ccccc2C(F)(F)F)cc1 (stereo not given) |
| 35 | 21 | – | O=C(O)C(=O)Nc1ccc(CC(c2nc3ccccc3o2)S(=O)(=O)N(Cc2cccc(C(F)(F)F)c2)Cc2cccc(C(F)(F)F)c2)cc1 (stereo not given) |
| 6.7 | 3.7 | – | O=C(O)C(=O)Nc1ccc(C[C@H](c2nc3ccccc3o2)S(=O)(=O)N(Cc2ccc(Cl)cc2)Cc2ccc(Cl)cc2)cc1 |
| 10 | – | – | O=C(O)C(=O)Nc1ccc(CC(c2nc3ccccc3o2)S(=O)(=O)N(Cc2ccc(F)cc2)Cc2ccc(F)cc2)cc1 (stereo not given) |
| 16.8 | 17.2 | – | O=C(O)C(=O)Nc1ccc(CC(c2nc3ccccc3o2)S(=O)(=O)N(Cc2ccc(OC(F)(F)F)cc2)Cc2ccc(OC(F)(F)F)cc2)cc1 (stereo not given) |
| 14.9 | 6.4 | – | CC(C)(C)c1ccc(CN(Cc2ccc(C(C)(C)C)cc2)S(=O)(=O)C(Cc2ccc(NC(=O)C(=O)O)cc2)c2nc3ccccc3o2)cc1 (stereo not given) |
| 14 | 18.9 | – | COc1ccc(CN(Cc2ccc(OC)cc2)S(=O)(=O)C(Cc2ccc(NC(=O)C(=O)O)cc2)c2nc3ccccc3o2)cc1 (stereo not given) |
